Bioassay records (PubChem)
GC-A act: GC-A (human) enzyme activation; HEK293 GC-A cells, cGMP TR-FRET, EC30 ANP; 0% at EC30 ANP, 100% saturating ANP; AID 1671463; P16066; activation, % at 10 µM; 0.14% of 370,000 active; in the data active = activation above about 40%
Tb MetRS inh: Trypanosoma brucei MetRS inhibition. purified T. brucei MetRS, ATP depletion, Kinase-Glo luminescence. inhibition, % at 11.9 µM. 0.4% of 360,000 active. AID 624268;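 active = inhibition above a per-plate cutoff of the control wells' mean inhibition plus 3 SD, cut at about 5.5% in these data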;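 also: 0% = DMSO wells median and 100% = median of wells with control inhibitor compound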
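assay system = parasite MetRS enzyme | timing = 15 min preincubation, 2 h reaction, all 25 °C | evaluation = percent inhibition relative to median high and low control wells | medium = HEPES buffer containing pyrophosphatase, BSA, spermine, DTT | compound = single dose, 11.9 µM final nominal, 0.9% final DMSO | detection = Kinase-Glo luminescence, ATP depletion format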
A1 inh: inhibitors of the anti-apoptotic protein A1, read as caspase activation | 0.066% of 330,000 active | MEF A1-2A-BIM cells, Caspase-Glo 3/7 luminescence, 3 h; percent of clofoctol response, vehicle zero | caspase activation, % (concentration not given with the values);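 active = over half of replicate activation scores above 10%, or exactly half above 10 with the replicate mean above 10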
MT1-MMP act inh: blocks activation of human MT1-MMP. GFP/RFP ratio change, % at 20 µM. 0.061% of 360,000 active. HT1080 RFP-PRO-GFP cells, GFP/RFP ratio fluorescence, overnight; percent of plate control window, DMSO zero;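 active = GFP/RFP ratio change of at least 30% with cell ATP level not reduced by more than half and red fluorescence within 50% of control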
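Assay system: HT1080 RFP-PRO-GFP cells. Benchmarks: DMSO vehicle wells and RFP-L50D-GFP reporter cell wells. Times: overnight cell settling, then overnight compound exposure, 37 °C, 5% CO2. Compound: 20 µM single dose, 1% DMSO. Read-out basis: GFP/RFP fluorescence ratio.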
SKN-1 block: C. elegans SKN-1 inhibition; AID 624304; inhibition, % at 21.8 µM; 0.49% of 360,000 active; C. elegans VP596 Pgst-4::GFP/RFP ratio, acrylamide-induced, 24 h;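 active = interference check ratio from 0.5 to 1.5 plus GFP to RFP signal ratio inhibition reaching or exceeding a fixed threshold, cut at about 30% in these data, passing the limit was not always enough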
NPR2 activator: GC-B (human) receptor activation; P20594; HEK293-GC-B cells, CNP EC30, cGMP TR-FRET; 0% at EC30 CNP, 100% saturating CNP; activation, % at 10 µM; 0.11% of 370,000 active;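 active = activation at 10 µM reaching about 35% in either raw or pattern-adjusted values, limit read from the data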
Tb MetRS conf: Trypanosoma brucei MetRS inhibition confirmed. T. brucei MetRS enzyme, luminescence (ATP depletion). 93% of 1,400 active. shares compounds with Tb MetRS inh. inhibition, % at 11.9 µM; in the data active = inhibition above about 7%
Jurkat tox: Jurkat T cell cytotoxicity for MetRS hits; shares compounds with Tb MetRS inh; Jurkat cells viability, ATP luminescence; inhibition, % at 8.3 µM; 12% of 1,400 active; AID 624413; in the data active = inhibition above about 15%;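 also: 0% = vehicle and 100% = reference inhibitor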
Tb MetRS inh FP: T. brucei MetRS inhibition, orthogonal assay. shares compounds with Tb MetRS inh. purified T. brucei MetRS, fluorescence polarization. inhibition, % at 11.9 µM. 44% of 1,400 active. AID 651607; in the data active = inhibition above about 17%;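 also: 0% = vehicle wells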
The depositor's hits bear a star; ? = inconclusive; . = no result shown. An excerpt weighted towards active compounds, which were near 1.1% of everything screened.

SMILES	GC-A act	Tb MetRS inh	A1 inh	MT1-MMP act inh	SKN-1 block	NPR2 activator	Tb MetRS conf	Jurkat tox	Tb MetRS inh FP
CN(C)CC1CCCCC1OC(=O)/C=C/c1ccc(Cl)cc1Cl (stereo not drawn)	5	9.0*	0	5	-6	-10	20*	5	12
COc1c(Cl)cc(Cl)cc1CNc1ccc(S(N)(=O)=O)cc1	39	16*	1	0	2	0	25*	17*	12
CN(C)S(=O)(=O)c1cc(NC(=O)c2ccc(-n3ccnc3)c([N+](=O)[O-])c2)ccc1Cl	-5	9.9*	0	0	-3	-3	22*	34*	14
COc1ccccc1NC(=S)Nc1ccc2cn[nH]c2c1	-3	7.8*	0	-3	-16	4	2	2	1
CCCC(=O)NCc1ccc2c(c1)cc(C)n2C	0	-1	1	25	54	7	.	.	.
COc1cccc(Nc2nc3ccccc3c(=O)[nH]2)c1	3	8.6*	0	-4	0	3	18*	0	6
O=c1c2cc(Br)ccc2[nH]c(=S)n1Cc1ccccc1	-1	7.7*	0	-5	-2	2	20*	0	13
CSCC[C@H](NC(=O)c1cccc([N+](=O)[O-])c1C)c1nc2ccccc2[nH]1	-5	2	0	-3	-2	-1	.	.	.
CN(CC(=O)Nc1ccc(F)c(F)c1F)C(=O)c1ccc(-n2cncn2)c([N+](=O)[O-])c1	1	7.7*	0	-2	10	-5	33*	-6	17*
Cc1ccc(-n2c(SCC(=O)Nc3ccc(S(=O)(=O)Nc4cc(C)nc(C)n4)cc3)nnc2-c2ccc(C(C)(C)C)cc2)cc1	-4	.	.	.	.	6	.	.	.
COC(=O)[C@]12C[C@H](CC(=O)NCc3cccc4ccccc34)C(=O)N(CCC3=CCCCC3)C1=C[C@H](C(C)C)O[C@@H]2C1CC1	0	.	.	.	.	-2	.	.	.
Cc1cccc(NC(=O)c2ccc(-n3cncn3)c([N+](=O)[O-])c2)c1	-3	20*	-4	-2	11	-7	57*	-1	29*
CN(CC(=O)Nc1ccc(Cl)c(C(F)(F)F)c1)C(=O)C1CCC1	1	0	1	4	13	0	.	.	.
COc1ccc(-c2cc(C(F)(F)F)n3ncc(C(=O)NCC4CCCO4)c3n2)cc1 (stereo not drawn)	15	2	.	-1	-9	15	.	.	.
Clc1ccc(SCc2nc3ccccc3[nH]2)cc1	-12	17*	0	-2	19	-9	30*	8	13
CCCCc1nnc(NC(=O)c2ccc(-n3cncn3)c([N+](=O)[O-])c2)s1	2	3	?	-1	20	-6	.	.	.
O=C(C(=O)N1CCN(C(=O)c2ccco2)CC1)c1c[nH]c2ccccc12	1	5.8*	0	-7	12	3	12*	0	5
